Screens: PubChem, several laboratories
HNF4A DNA FP: change in binding of human HNF4A to DNA, primary screen, biochemical, fluorescence polarization, FITC-DNA; Hepatocyte nuclear factor 4-alpha (Homo sapiens), P41235; 1 h; activity change, % at 10 µM; 360,000 tested, 0.3% active; in the data active = activity change above about 30%, passing the limit was not always enough
Target sequence (P41235 whole entry, looked up): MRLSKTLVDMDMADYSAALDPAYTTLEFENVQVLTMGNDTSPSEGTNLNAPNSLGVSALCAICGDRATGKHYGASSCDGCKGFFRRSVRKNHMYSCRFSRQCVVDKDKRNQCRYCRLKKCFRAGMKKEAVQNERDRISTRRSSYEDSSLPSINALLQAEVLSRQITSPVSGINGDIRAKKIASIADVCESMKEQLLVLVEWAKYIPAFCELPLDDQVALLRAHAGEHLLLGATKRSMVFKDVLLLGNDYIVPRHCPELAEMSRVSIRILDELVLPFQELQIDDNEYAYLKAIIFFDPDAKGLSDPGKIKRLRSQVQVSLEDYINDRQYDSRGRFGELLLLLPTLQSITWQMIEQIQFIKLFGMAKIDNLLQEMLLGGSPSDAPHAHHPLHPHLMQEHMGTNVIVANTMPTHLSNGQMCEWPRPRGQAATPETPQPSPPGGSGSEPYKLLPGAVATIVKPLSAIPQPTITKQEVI
Granule exo inh: LAMP-1 surface exposure blockers, TALL-104 cells – cell-based, flow cytometry, MLPCN library, primary screen | TALL-104 LAMP-1 surface exposure; cells stimulated with thapsigargin and PMA | inhibition, % at 10 µM | 360,000 tested, 0.66% active | AID 651702, 2012;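 active = inhibition above about 55%, limit read from the data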
Myeloid diff 2: induction of myeloid progenitor differentiation, primary screen, cell-based, flow cytometry, MLPCN library. ER-HoxA9 myeloid progenitors, lysozyme-GFP differentiation. 360,000 tested, 1% active. calls only at 10 µM;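 active = normalized GFP-positive differentiation at or above the plate's own cutoff, the solvent-only control mean plus 3 SD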;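 also: cells exposed to compound for four days before flow analysis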
CSN inh: inhibitors of CSN-mediated cullin deneddylation, primary screen, biochemical, fluorescence polarization, uHTS | Purified CSN, SCF-Nedd8-OG deneddylation | inhibition, % at 12.5 µM | 360,000 tested, 0.38% active | AID 651999, 2013;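 active = pattern-corrected inhibition above about 35%, with an unprinted fluorescence ratio check between 0.5 and 1.5, limit read from the data, passing the limit was not always enough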;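 also: 0% = enzyme with substrate and 100% = substrate without enzyme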
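Test system: purified human Csn5 enzyme expressed in HEK293T cells. Amount: 0.24 nM enzyme. Reagent: SCFSkp2-Nedd8OG substrate at 10 nM final. Schedule: 90 min incubation of compound, enzyme and substrate at room temperature. Detection: fluorescence polarization. Read-out: % inhibition of substrate cleavage by Csn5.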
Granule exo CP1: inhibitors of lytic granule exocytosis, confirmation, TALL-104 cells, flow cytometry, Cherry Pick01; shares compounds with Granule exo inh; LAMP-1 externalization; stimulated with PMA plus thapsigargin; inhibition, % at 10 µM; 1,500 tested, 11% active; AID 651954, 2012; in the data active = inhibition above about 60%;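 also: 0% = stimulated vehicle wells and 100% = unstimulated wells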
The depositor's hits bear a star; i = inactive; ? = inconclusive; / = no result given; + = active, no number. In the library only some 2.2% were active in any assay of this set; here they are far more common.

SMILES | HNF4A DNA FP | Granule exo inh | Myeloid diff 2 | CSN inh | Granule exo CP1
COc1cccc(-c2nc(NC(C)(C)C)c3ccccc3n2)c1O | 2.2 | 56.4* | i | 2.5 | -10.5
O=C(CC(Sc1ccc(Br)cc1)C(=O)O)c1ccc(F)cc1 (centres undefined) | 0.2 | 68.6* | i | -0.2 | -13.2
Cc1nonc1NC(=O)CSc1nnc(N)s1 | 2.2 | -7.3 | i | -5.1 | /
CCn1c(O)c(N=NC(=O)CNC(=O)c2cccnc2)c2ccccc21 | 2.6 | 1.2 | i | 3.1 | /
CN(CC(=O)Nc1ccccc1Br)C(=O)c1ccccc1OCc1ccccc1Cl | -1.1 | -2.4 | i | 5.9 | /
O=C(CN1CCC(C(=O)c2ccc3c(c2)OCCO3)CC1)Nc1ccccc1C(F)(F)F | -0.8 | 88.5* | i | 1.2 | -3.0
CCN(Cc1ccc(NC(C)=O)cc1)CC1CCCN(CCc2cccc(OC)c2)C1 (centres undefined) | -3.6 | 50.8 | i | 0.2 | /
COc1ccccc1C(=O)NCCN=C1NS(=O)(=O)c2ccccc21 | -1.1 | -8.6 | i | -2.8 | /
CN(C(=O)C1CC1)C1CCS(=O)(=O)C1 (centres undefined) | -2.1 | 0.2 | i | 6.0 | /
CCOC(=O)c1c(CSc2ccc(C)cc2)n(C)c2cc(Br)c(O)c(CN(C)C)c12 | -0.5 | 34.1 | i | 0.8 | /
CNC(=O)/C(C#N)=C1/SC(Cc2ccc(F)cc2)C(=O)N1c1ccccc1 (centres undefined) | 0.7 | -2.9 | i | -0.7 | /
O=C(CCNS(=O)(=O)c1ccc(Br)cc1)Nc1cccc(F)c1 | -3.8 | 5.7 | i | -0.4 | /
CCOC(=O)N1CCC(NC(=O)C2CCCN(Cc3nc(-c4ccc(CC)cc4)oc3C)C2)CC1 (centres undefined) | 2.8 | 62.3* | ? | -4.1 | -3.3
Cc1ccc(C2=NCCn3c2c2ccc([N+](=O)[O-])cc2[n+]3[O-])cc1 | 13.1 | -1.9 | ? | 9.5 | /
COc1cc(Cl)c(CN2CCCC(CO)(Cc3ccccc3F)C2)cc1OC (centres undefined) | -1.1 | 65.5* | i | -3.1 | -12.8
COc1ccc(OC)c(NC(=O)CN(Cc2ccc(F)cc2)C2CCCCC2)c1 | 1.1 | 76.1* | i | 4.5 | -10.6
CS(=O)(=O)c1nc(-c2ccc(F)cc2)cc(C(F)(F)F)n1 | -6.0 | 85.9* | i | -4.3 | 18.1
O=C(C1CC=CCC1)N1CCCCCC1 (centres undefined) | -5.2 | -1.7 | i | 1.2 | /
CCOC(=O)c1ccc(NC(=O)c2ccc(CN3CCc4ccccc4C3)cc2)cc1 | 4.8 | 70.3* | i | -3.9 | -12.1
COc1ccc(COc2ccc3ccc(=O)oc3c2)cc1 | -0.1 | 85.8* | i | 2.0 | -13.5
S=C(NCCCN1CCOCC1)N1CCN(c2nc(-c3ccc(Cl)cc3)cs2)CC1 | 2.3 | 76.6* | i | -4.9 | 46.9
O=C(CS(=O)(=O)c1ccccc1)NCc1ccc(Cl)cc1 | -0.9 | 0.6 | i | -3.0 | /
O=C(CSc1nc2ccccc2s1)N1c2ccccc2Sc2ccccc21 | -1.3 | 62.5* | i | 9.8 | 2.0
O=C(CC1SC(N2CCCC2)=NC1=O)Nc1ccc(C(=O)N2CCN(c3cccc(Cl)c3)CC2)cc1 (centres undefined) | -2.4 | 3.4 | i | -0.5 | /
O=C(NCC(c1ccco1)N1CCCC1)c1cc2ccccc2s1 (centres undefined) | 2.6 | -0.8 | i | 1.5 | /
SMILES | HNF4A DNA FP | Granule exo inh | Myeloid diff 2 | CSN inh | Granule exo CP1
COc1ccccc1NC(=O)CSc1nnc(CC(=O)Nc2ccccc2F)n1C | 0.8 | -15.4 | i | 0.2 | /
OC(c1ccccc1)(c1ccc(F)cc1)C(c1ccccc1)N1CCOCC1 (centres undefined) | -0.7 | 98.4* | i | 0.0 | 9.5
Cc1cc2oc(=O)cc(CN(C)Cc3ccccc3Cl)c2cc1C | 0.6 | 96.0* | i | 3.3 | 0.2
O=C(CCS(=O)(=O)c1ccccc1)N(CCCN1CCOCC1)c1nc2ccc(F)cc2s1 | 1.7 | 58.4* | ? | 0.9 | -7.3
Oc1ccccc1-c1nc(N2CCCC2)c2ccccc2n1 | -1.6 | 17.1 | i | 1.3 | /
CCN1C(c2ccccc2)C(C)C(=O)C(C)C1c1ccccc1 (centres undefined) | -2.0 | 57.7* | i | -4.9 | -2.2
CCOc1cccc(CN2CCCC(N3CCN(c4cccc(Cl)c4)CC3)C2)c1O (centres undefined) | -4.0 | 65.9* | i | 0.8 | -9.5
CCN(C(=O)COC(=O)CCCc1c[nH]c2ccccc12)c1c(N)n(Cc2ccccc2)c(=O)[nH]c1=O | 3.5 | -3.6 | i | -1.8 | /
CN(Cc1ccccc1O)CC1CCCN(CCc2ccc(Cl)cc2)C1 (centres undefined) | -2.3 | 68.6* | i | 6.5 | -11.7
CCCS(=O)(=O)NC(=O)C1(C)CCCN(C(=O)c2ccccc2OC)C1 (centres undefined) | 2.9 | 1.0 | i | -0.5 | /
COc1ccc(OC)c(Nc2cc(C)nc3ccc(C)cc23)c1 | 4.3 | 55.9* | i | -0.1 | -11.7
O=C(CN(c1cccc(Br)c1)S(=O)(=O)c1ccccc1)N/N=C/c1cc([N+](=O)[O-])ccc1O | -3.8 | 14.4 | i | -1.1 | /
O=C(NCC1CCCO1)c1cccc2c1C(=O)c1ccc(N3CCC(Cc4ccccc4)CC3)cc1S2(=O)=O (centres undefined) | 62.4 | -1.1 | i | 10.2 | /
CSC1=NSC2=NC(=O)/C(=C/c3coc4ccccc4c3=O)C(=N)N12 | 42.5 | 13.3 | i | -95.6 | /
Cc1noc(C)c1S(=O)(=O)N(CC(=O)NC(C)c1ccccc1)c1ccc(C(C)C)cc1 (centres undefined) | -1.8 | 69.7* | i | 1.4 | -4.4
C=CCOc1cccc(CNCc2ccncc2)c1 | -2.5 | -3.7 | i | 0.4 | /
COCCCNC(=O)c1ccccc1N(Cc1ccccc1)S(=O)(=O)c1ccccc1 | 0.7 | 68.9* | i | -1.1 | -4.7
N#Cc1c(-c2ccc(F)cc2)cc(-c2cccnc2)nc1N | 4.2 | -1.0 | i | 3.2 | /
COc1ccc(Cl)cc1N(C(=O)c1ccco1)C(C(=O)NC1CCCC1)c1ccco1 (centres undefined) | 2.4 | 64.3* | i | 3.6 | -14.6
CCOC(=O)c1c(CSc2ccccc2)n(C)c2ccc(O)c(CN3CCN(C)CC3)c12 | 4.0 | 59.1* | i | -3.2 | -3.1
CCOc1ccc(C2Nc3cccc4cccc(c34)N2)cc1OC | -2.1 | 55.5* | i | 2.8 | -9.2
O=C(NCCCN1CCOCC1)c1ccc(/C=C2\Oc3ccccc3N(Cc3ccccc3F)C2=O)cc1 | -5.7 | 62.9* | i | 1.1 | -1.2
O=C(NCc1ccncc1)C(=O)Nc1nc(C23CC4CC(CC(C4)C2)C3)cs1 | 1.3 | 77.0* | i | -6.4 | -0.9
COc1ccc(NC(=O)Nc2c(O)ccc3ccccc23)cc1 | -0.9 | 87.3* | i | -2.7 | -3.8
